Reference: ChEMBL document CHEMBL3856186, “Partial Activation and Inhibition of TRPV1 Channels by Evodiamine and Rutaecarpine, Two Major Components of the Fruits of Evodia rutaecarpa” (J Nat Prod, 2016)
Calls of active or inactive are those of the source. The rule behind the calls is not given here.

Columns and labels:
Format in all cases: cell-based
[1] = target: Transient receptor potential cation channel subfamily V member 1 (Rattus norvegicus) (UniProt O35433); experiment: Partial antagonist activity at rat TRPV1 expressed in HEK293 cells assessed as effect on capsaicin-induced inward current at 10 uM by whole-cell patch clamp method (reference value: -151.2 +/- 33 pA/pF)
Procedure, shortened: (§1)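 HEK293 cells transiently expressing rat TRPV1 (EGFP cotransfected) were patched in whole-cell mode 1 day post-transfection. Cells were held at −60 mV in Ca2+-containing standard bath (pH 7.4) at ~25 °C. Capsaicin-evoked peak current amplitude was quantified. Sigmoidal curve fitting gave EC50 or IC50 values.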

[2] = target: Transient receptor potential cation channel subfamily V member 1 (Rattus norvegicus) (UniProt O35433); experiment: Partial antagonist activity at rat TRPV1 expressed in HEK293 cells assessed as effect on capsaicin-induced inward current at 1 uM by whole-cell patch clamp method (reference value: -151.2 +/- 33 pA/pF); procedure, shortened: as §1
[3] = target: Transient receptor potential cation channel subfamily V member 1 (Rattus norvegicus) (UniProt O35433); experiment: Partial antagonist activity at rat TRPV1 expressed in HEK293 cells assessed as desensitization of capsaicin-induced inward current at 10 uM and -60 mV holding potential pretreated for 60 secs prior to capsaicin-challenge in absence of calcium by whole-cell patch-clamp method
Procedure, shortened: (§2)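 Whole-cell clamp at −60 mV was done on rat TRPV1-transfected HEK293 cells (1 day) using a calcium-free bath (5 mM EGTA, no CaCl2, pH 7.4) at ~25 °C. Capsaicin-evoked peak current was measured.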

[4] = target: Transient receptor potential cation channel subfamily V member 1 (Rattus norvegicus) (UniProt O35433); experiment: Partial antagonist activity at rat TRPV1 expressed in HEK293 cells assessed as effect on capsaicin-induced inward current at 0.6 uM by whole-cell patch clamp method (reference value: -[…] +/- […] pA/pF)
[5] = target: Transient receptor potential cation channel subfamily V member 1 (Rattus norvegicus) (UniProt O35433); experiment: Partial antagonist activity at rat TRPV1 expressed in HEK293 cells assessed as effect on capsaicin-induced inward current at 10 uM by whole-cell patch clamp method; procedure, shortened: as §1
[6] = target: Transient receptor potential cation channel subfamily V member 1 (Rattus norvegicus) (UniProt O35433); experiment: (§3) Partial antagonist activity at rat TRPV1 expressed in HEK293 cells assessed as effect on capsaicin current density at 1 uM pretreated for 180 sec followed by capsaicin addition at -60 mV holding potential in presence of extracellular calcium by whole-cell patch-clamp method (reference value: -327.4 +/- 52.3 pA/pF); procedure, shortened: as §1
[7] = target: Transient receptor potential cation channel subfamily V member 1 (Rattus norvegicus) (UniProt O35433); experiment: Partial antagonist activity at rat TRPV1 expressed in HEK293 cells assessed as inhibition of proton-induced channel current at 1 or 50 uM and -60 mV holding potential pretreated for 60 secs prior to proton-challenge by whole-cell patch clamp method (reference value: 185.1 +/- 38.6 pA/pF)
Procedure, shortened: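 Proton-activated currents were recorded in rat TRPV1-expressing HEK293 cells held at −60 mV in whole-cell mode, with bath buffered to pH 6 with 10 mM MES, at ~25 °C. Peak current amplitude was the read-out.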

[8] = target: Transient receptor potential cation channel subfamily V member 1 (Rattus norvegicus) (UniProt O35433); experiment: Partial antagonist activity at rat TRPV1 expressed in HEK293 cells assessed as effect on capsaicin-induced inward current at 0.6 uM by whole-cell patch clamp method (reference value: -431 +/- 43.1 pA/pF); procedure, shortened: as §1
[9] = target: Transient receptor potential cation channel subfamily V member 1 (Rattus norvegicus) (UniProt O35433); experiment: Partial antagonist activity at rat TRPV1 expressed in HEK293 cells assessed as effect on capsaicin-induced inward current at 10 uM by whole-cell patch clamp method (reference value: -480.7 +/- 96.9 pA/pF); procedure, shortened: as §1
[10] = target: Transient receptor potential cation channel subfamily V member 1 (Rattus norvegicus) (UniProt O35433); experiment: as §3, with “at 0.5” for “at 1”; procedure, shortened: as §1
[11] = target: Transient receptor potential cation channel subfamily V member 1 (Rattus norvegicus) (UniProt O35433); experiment: Partial antagonist activity at rat TRPV1 expressed in HEK293 cells assessed as effect on capsaicin-induced inward current at 1 uM by whole-cell patch clamp method (reference value: -327.4 +/- 52.3 pA/pF); procedure, shortened: as §1
[12] = target: Transient receptor potential cation channel subfamily V member 1 (Rattus norvegicus) (UniProt O35433); experiment: Partial antagonist activity at rat TRPV1 expressed in HEK293 cells assessed as effect on capsaicin-induced inward current at 10 uM by whole-cell patch clamp method (reference value: -327.4 +/- 52.3 pA/pF); procedure, shortened: as §1
[13] = target: Transient receptor potential cation channel subfamily V member 1 (Rattus norvegicus) (UniProt O35433); experiment: Partial antagonist activity at rat TRPV1 expressed in HEK293 cells assessed as effect on capsaicin-induced inward current at 1 uM by whole-cell patch clamp method (reference value: -480.7 +/- 96.9 pA/pF); procedure, shortened: as §1
[14] = target: Transient receptor potential cation channel subfamily V member 1 (Rattus norvegicus) (UniProt O35433); experiment: Partial antagonist activity at rat TRPV1 expressed in HEK293 cells assessed as effect on capsaicin-induced inward current at 0.1 uM by whole-cell patch clamp method (reference value: -[…] +/- […] pA/pF)
[15] = target: Transient receptor potential cation channel subfamily V member 1 (Rattus norvegicus) (UniProt O35433); experiment: Partial antagonist activity at rat TRPV1 expressed in HEK293 cells assessed as effect on capsaicin-induced inward current at 0.1 uM by whole-cell patch clamp method (reference value: -431 +/- 43.1 pA/pF); procedure, shortened: as §1
[16] = target: Transient receptor potential cation channel subfamily V member 1 (Rattus norvegicus) (UniProt O35433); experiment: Partial antagonist activity at rat TRPV1 expressed in HEK293 cells assessed as effect on capsaicin-induced inward current at 0.6 uM by whole-cell patch clamp method (reference value: -327.4 +/- 52.3 pA/pF); procedure, shortened: as §1
[17] = target: Transient receptor potential cation channel subfamily V member 1 (Rattus norvegicus) (UniProt O35433); experiment: as §3, with “at 10” for “at 1”; procedure, shortened: as §1
[18] = target: Transient receptor potential cation channel subfamily V member 1 (Rattus norvegicus) (UniProt O35433); experiment: Agonist activity at rat TRPV1 channel expressed in HEK293 cells assessed as induction of maximum channel current at 10 uM at -60 mV holding potential by whole-cell patch-clamp method
Procedure, shortened: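 Rat TRPV1 cDNA and an EGFP reporter were cotransfected into HEK293 cells, with recording 1 day later. Whole-cell voltage clamp was run at room temperature (~25 °C) in standard bath (2 mM CaCl2, pH 7.4) with a KCl/MgATP/EGTA pipette solution. Steps from −100 to +100 mV (100 ms) gave I–V curves. Agonist was applied until desensitization, and peak current was scored. EC50 came from a sigmoidal fit.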

[19] = target: Transient receptor potential cation channel subfamily V member 1 (Rattus norvegicus) (UniProt O35433); experiment: Partial antagonist activity at rat TRPV1 expressed in HEK293 cells assessed as effect on capsaicin-induced inward current at 10 uM by whole-cell patch clamp method (reference value: -431 +/- 43.1 pA/pF); procedure, shortened: as §1
[20] = target: Transient receptor potential cation channel subfamily V member 1 (Rattus norvegicus) (UniProt O35433); experiment: Partial antagonist activity at rat TRPV1 expressed in HEK293 cells assessed as effect on capsaicin current density at 10 uM at -60 mV holding potential in absence of extracellular calcium by whole-cell patch-clamp method (reference value: -2407.7 +/- 850.6 pA); procedure, shortened: as §2

Sequence of Transient receptor potential cation channel subfamily V member 1 (Rattus norvegicus) (O35433 whole entry): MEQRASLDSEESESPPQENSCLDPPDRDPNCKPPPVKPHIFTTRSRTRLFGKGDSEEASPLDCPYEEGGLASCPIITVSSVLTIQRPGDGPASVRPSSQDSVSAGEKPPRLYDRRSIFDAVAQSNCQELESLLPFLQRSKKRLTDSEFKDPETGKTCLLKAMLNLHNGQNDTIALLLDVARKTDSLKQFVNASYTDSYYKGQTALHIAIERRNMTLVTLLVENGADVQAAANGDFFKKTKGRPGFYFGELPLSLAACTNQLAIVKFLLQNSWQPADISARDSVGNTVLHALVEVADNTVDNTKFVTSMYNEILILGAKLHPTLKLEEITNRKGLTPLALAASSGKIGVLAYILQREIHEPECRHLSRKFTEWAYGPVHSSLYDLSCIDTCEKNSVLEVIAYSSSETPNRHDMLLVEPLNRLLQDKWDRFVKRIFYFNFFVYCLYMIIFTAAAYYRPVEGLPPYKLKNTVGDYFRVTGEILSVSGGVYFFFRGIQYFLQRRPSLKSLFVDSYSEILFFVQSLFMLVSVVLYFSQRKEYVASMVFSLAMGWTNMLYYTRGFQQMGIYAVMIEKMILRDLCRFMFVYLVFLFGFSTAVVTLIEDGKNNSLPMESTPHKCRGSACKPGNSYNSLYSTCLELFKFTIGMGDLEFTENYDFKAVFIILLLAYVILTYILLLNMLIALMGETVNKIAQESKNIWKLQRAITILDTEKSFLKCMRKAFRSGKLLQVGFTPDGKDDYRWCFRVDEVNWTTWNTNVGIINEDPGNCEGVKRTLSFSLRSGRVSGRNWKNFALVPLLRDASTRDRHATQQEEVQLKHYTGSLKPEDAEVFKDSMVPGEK

CN1c2ccccc2C(=O)N2CCc3c([nH]c4ccccc34)C21 (stereo not given)
Activity [1]: -172 pA/pF
Activity [2]: -75 pA/pF
Activity [3]: Active
Activity [4]: -528 pA/pF
Activity [5]: -439 pA/pF
Activity [6]: -132 pA/pF
Activity [7]: -49.1 pA/pF
Activity [8]: -328 pA/pF
Activity [9]: -256 pA/pF
Activity [10]: -143 pA/pF
Activity [11]: -195 pA/pF
Activity [12]: -160 pA/pF
Activity [13]: -296 pA/pF
Activity [14]: -492 pA/pF
Activity [15]: -390 pA/pF
Activity [16]: -208 pA/pF
Activity [17]: -60.3 pA/pF
Activity [18]: -143 pA/pF
Activity [19]: -237 pA/pF
Activity [20]: -2400 pA/pF
